Experiment [1] concerns HeLa. The experiment in a line: Antiproliferative activity against human HeLa cells assessed as growth inhibition after 72 hrs by MTT assay.
The test system of a further experiment is MCF7. The experiment in a line: Antiproliferative activity against human MCF7 cells assessed as growth inhibition after 72 hrs by MTT assay. The note with it: MCF7, 72 h.
Experiment [2] has as its target Serine/threonine-protein kinase PLK2 (Homo sapiens, UniProt Q9NYY3). The experiment in a line: Inhibition of recombinant Plk2 (unknown origin).
Experiment [3] deals with Serine/threonine-protein kinase PLK3 (Homo sapiens, UniProt Q9H4B4). The experiment in a line: Inhibition of recombinant Plk3 (unknown origin).
Experiment [4] has as its system HeLa. Kind of experiment: Induction of apoptosis in human HeLa cells assessed as PARP cleavage at 1 uM after 24 to 48 hrs by Western blot analysis. Type of experiment: functional, cell-based. Summed up: (§1)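 HeLa cells exposed to 1 µM for 24 h, with treatment continued to 48 h. Cell proteins analysed by western blot for PARP, total Caspase-3 and its cleaved active form.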

For experiment [5], the system named is HeLa. Kind of experiment: Induction of apoptosis in human HeLa cells assessed as apoptotic cells at 1 uM after 24 hrs using annexin V/propidium iodide double staining by flow cytometry (reference value: 4.4 %). It is filed as functional.
Experiment [6] has as its system HeLa. Kind of experiment: Induction of apoptosis in human HeLa cells assessed as increase in cleaved caspase-3 level at 1 uM after 24 to 48 hrs by Western blot analysis. It is filed as functional, cell-based. Summed up: as §1

SMILES strings stand for the structures. Calls of active or inactive are those of the source. The rule behind the calls is not given here. Some results are limits rather than exact numbers.

Chain of Serine/threonine-protein kinase PLK3 (Q9H4B4 whole entry): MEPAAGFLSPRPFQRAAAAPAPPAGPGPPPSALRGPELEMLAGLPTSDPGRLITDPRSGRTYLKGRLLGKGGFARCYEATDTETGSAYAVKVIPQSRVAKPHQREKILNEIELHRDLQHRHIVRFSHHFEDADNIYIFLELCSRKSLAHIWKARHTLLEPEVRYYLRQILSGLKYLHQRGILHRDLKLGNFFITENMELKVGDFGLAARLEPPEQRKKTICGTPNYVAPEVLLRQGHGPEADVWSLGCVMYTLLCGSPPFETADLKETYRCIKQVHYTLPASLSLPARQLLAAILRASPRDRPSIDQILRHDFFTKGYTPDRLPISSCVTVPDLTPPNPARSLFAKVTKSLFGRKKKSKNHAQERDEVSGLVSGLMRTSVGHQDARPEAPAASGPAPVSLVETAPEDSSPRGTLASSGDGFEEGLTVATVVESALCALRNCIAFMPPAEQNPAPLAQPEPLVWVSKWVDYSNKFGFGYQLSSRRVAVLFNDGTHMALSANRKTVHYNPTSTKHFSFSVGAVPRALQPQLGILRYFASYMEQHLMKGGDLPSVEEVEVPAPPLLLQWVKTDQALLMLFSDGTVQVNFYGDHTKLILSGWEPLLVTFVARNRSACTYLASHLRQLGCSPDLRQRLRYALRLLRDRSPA
Chain of Serine/threonine-protein kinase PLK2 (Q9NYY3 whole entry): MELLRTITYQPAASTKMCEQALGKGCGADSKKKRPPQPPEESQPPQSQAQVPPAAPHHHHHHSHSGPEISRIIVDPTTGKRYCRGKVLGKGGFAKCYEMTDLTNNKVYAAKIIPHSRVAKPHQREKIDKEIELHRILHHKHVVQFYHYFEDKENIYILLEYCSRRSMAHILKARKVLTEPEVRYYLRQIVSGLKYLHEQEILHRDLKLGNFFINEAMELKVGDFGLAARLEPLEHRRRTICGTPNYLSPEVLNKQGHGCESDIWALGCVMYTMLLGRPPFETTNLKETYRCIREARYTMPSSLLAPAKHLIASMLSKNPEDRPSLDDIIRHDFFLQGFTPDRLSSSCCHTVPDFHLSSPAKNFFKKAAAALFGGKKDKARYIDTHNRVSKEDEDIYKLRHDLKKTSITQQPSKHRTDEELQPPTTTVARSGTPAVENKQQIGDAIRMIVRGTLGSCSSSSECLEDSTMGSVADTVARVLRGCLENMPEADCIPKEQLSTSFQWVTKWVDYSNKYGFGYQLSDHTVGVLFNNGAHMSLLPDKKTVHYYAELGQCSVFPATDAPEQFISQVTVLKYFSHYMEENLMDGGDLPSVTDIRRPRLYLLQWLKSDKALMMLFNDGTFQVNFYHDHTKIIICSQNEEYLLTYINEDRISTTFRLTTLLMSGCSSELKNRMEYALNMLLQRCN

Consider `CN1CCN(CC(O)Cn2cc(C(=O)O)c3ccccc32)CC1` (racemic), for which the IC50 in the experiment with HeLa [1] and in the experiment with MCF7 was over 10 µM throughout.

Consider `CC1=CC(=O)C(C(C)C)=CC1=O` [THYMOQUINONE], for which the IC50 in experiment [2] is 14.7 µM; in experiment [3], over 50 µM; with HeLa [1], 2.06 µM; with MCF7, 6.19 µM.

Consider `CN1CCN(CC(O)Cn2cc(CC(=O)O)c3ccccc32)CC1` (racemic), for which the half-maximal inhibitory concentration (IC50) in the experiment on HeLa [1] is 3.97 µM; in the experiment with MCF7, 2.44 µM.

Turning to `O=C(O)Cc1cn(CC(O)CN2CCCCC2)c2ccccc12` (racemic), the IC50 in the experiment on HeLa [1] worked out at 0.97 µM; in the experiment on MCF7, 1.89 µM.

For `CCN(CC)CC(O)Cn1cc(CC(=O)O)c2ccccc21` (racemic), the figures for the IC50 in the experiment with HeLa [1] and with MCF7 were 6.63 µM and 3.16 µM, respectively.

For `O=C(O)CCc1cn(CC(O)CN2CCCC2)c2ccccc12` (racemic), the IC50 with HeLa [1] is 4.95 µM; in the experiment with MCF7 it was over 10 µM.

As for `O=C(O)c1cn(CC(O)CN2CCCCC2)c2ccccc12` (racemic), the values for the 50% inhibitory concentration (IC50) in the experiment with HeLa [1] and with MCF7 were 4.92 µM and 5.33 µM, respectively.

Regarding `CCN(CC)CC(O)Cn1cc(C(=O)O)c2ccccc21` (racemic), the IC50 amounted to 6.72 µM in the experiment on HeLa [1] and 4.37 µM in the experiment with MCF7.

On to `O=C(O)Cc1cn(CC(O)CN2CCCC2)c2ccccc12` (racemic), for which the IC50 in experiment [2] was over 50 µM; in experiment [3] it was over 50 µM; with HeLa [1], 0.72 µM; with MCF7 it was 1.15 µM. Besides, the result in the experiment with HeLa [4] and with HeLa [6] was Active. Also, in the experiment on HeLa [5], the Activity is recorded as 12.7%.

For `O=C(O)CCc1cn(CC(O)CN2CCCCC2)c2ccccc12` (racemic), the IC50 was over 10 µM in the experiment with HeLa [1] and 8.79 µM in the experiment on MCF7.

On to `O=C(O)Cc1cn(CC(O)CN2CCOCC2)c2ccccc12` (racemic), for which the figures for the IC50 with HeLa [1] and in the experiment with MCF7 were 2.13 µM and over 10 µM, respectively.

As for `O=C(O)c1cn(CC(O)CN2CCCC2)c2ccccc12` (racemic), the IC50 in the experiment on HeLa [1] was 7.34 µM; with MCF7, over 10 µM.

For the origin of these results see ChEMBL document CHEMBL3392993, “Identification of indole-3-carboxylic acids as non-ATP-competitive Polo-like kinase 1 (Plk1) inhibitors” (Bioorg Med Chem Lett, 2015).
